Laboratory results from ChEMBL document CHEMBL1130397, “Structure-activity relationships of (4-acylpyrrol-2-yl)alkanoic acids as inhibitors of the cytosolic phospholipase A2: variation of the substituents in positions 1, 3, and 5” (J Med Chem, 1997).
Calls of active or inactive are those of the source. The rule behind the calls is not given here.

How the values were obtained:
[1] = Percentage platelet cell lysis at 33 uM measured by turbidimetry.; type: functional, Bos taurus
Outline: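 Turbidimetric lysis: ETYA solution, then test compound or solvent control, then bovine platelet suspension and calcium chloride at 37 °C. After dilution with phosphate-buffered saline, absorbance read at 800 nm; lysis lowers absorbance. Compounds dissolved in DMSO or DMSO–0.05 M ethanolic NaOH (1+1). Performed within 36 h of platelet isolation; platelets kept at 4 °C.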

[2] = target: T1, Cytosolic phospholipase A2 (Bos taurus, UniProt A4IFJ5); assay: Inhibition of cPLA2 measuring Calcium ionophore A-23,187-induced arachidonic acid release from bovine platelets with HPLC/UV detection; type: functional
T1 sequence (A4IFJ5 whole entry): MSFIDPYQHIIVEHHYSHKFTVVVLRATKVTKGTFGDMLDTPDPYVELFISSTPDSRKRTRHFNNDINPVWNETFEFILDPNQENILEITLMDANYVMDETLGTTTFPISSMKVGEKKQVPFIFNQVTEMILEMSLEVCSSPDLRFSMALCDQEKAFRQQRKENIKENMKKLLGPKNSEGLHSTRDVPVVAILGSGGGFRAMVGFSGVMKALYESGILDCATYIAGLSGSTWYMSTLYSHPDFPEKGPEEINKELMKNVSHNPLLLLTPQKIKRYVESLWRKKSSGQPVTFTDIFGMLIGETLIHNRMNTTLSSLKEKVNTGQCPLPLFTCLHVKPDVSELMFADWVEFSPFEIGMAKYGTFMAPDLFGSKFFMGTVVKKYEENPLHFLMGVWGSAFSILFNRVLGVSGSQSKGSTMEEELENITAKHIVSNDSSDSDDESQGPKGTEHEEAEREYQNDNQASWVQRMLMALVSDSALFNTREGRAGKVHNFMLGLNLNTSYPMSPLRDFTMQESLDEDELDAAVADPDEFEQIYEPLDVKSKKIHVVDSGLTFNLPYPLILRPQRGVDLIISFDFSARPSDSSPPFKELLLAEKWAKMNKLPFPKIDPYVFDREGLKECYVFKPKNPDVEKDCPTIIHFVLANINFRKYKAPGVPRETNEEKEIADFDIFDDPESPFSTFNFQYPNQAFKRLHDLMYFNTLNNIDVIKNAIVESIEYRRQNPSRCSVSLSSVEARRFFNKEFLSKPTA
Outline: (§1)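 Bovine platelet suspension stimulated with calcium ionophore A23187; released arachidonic acid quantified by HPLC/UV. Test compounds in DMSO, or DMSO–0.05 M ethanolic NaOH, added after platelets in the latter case to protect ETYA. Assays run within 36 h of platelet isolation; platelets stored at 4 °C. Values averaged from at least two runs, error within ±20%.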

[3] = Ability of arachidonic acid release at 10 uM; type: functional; outline: as §1
[4] = target: T1, Cytosolic phospholipase A2; assay: Inhibition of cPLA2 measuring Calcium ionophore A-23,187-induced arachidonic acid release from bovine platelets with HPLC/UV detection.; type: functional; outline: as §1
[5] = test system: Cytosolic phospholipase A2 (Bos taurus); assay: Inhibition of cPLA2 measuring Calcium ionophore A-23,187-induced arachidonic acid release from bovine platelets with HPLC/UV detection. at 3.3 uM concentration.
[6] = test system: Cytosolic phospholipase A2 (Bos taurus); assay: Inhibition of cPLA2 measuring Calcium ionophore A-23,187-induced arachidonic acid release from bovine platelets with HPLC/UV detection; 0% inhibition at 3.3 uM concentration.
[7] = test system: Cytosolic phospholipase A2 (Bos taurus); assay: Inhibition of cPLA2 measuring Calcium ionophore A-23,187-induced arachidonic acid release from bovine platelets with HPLC/UV detection; Not active at 20 uM
[8] = test system: Cytosolic phospholipase A2 (Bos taurus); assay: Inhibition of cPLA2 measuring Calcium ionophore A-23,187-induced arachidonic acid release from bovine platelets with HPLC/UV detection.; NA = 0% inhibition at 3.3 uM
[9] = 33 uM, in the assay text read “at 33 uM” for “at 10 uM”

| SMILES | Lysis [1] | IC50 ([4]; read-out: IC50) | also measured |
| --- | --- | --- | --- |
| CCCCCCCCCCCC(=O)c1c(C)c(CCC(=O)O)n(CCCCC(=O)O)c1C | 0% | – | IC50 [2]: 3.9 µM |
| CCCCCCCCCCCCCCCCCC(=O)c1c(Cc2ccccc2)c(CC(=O)O)n(Cc2ccccc2)c1C | 24% | – | Activity ([3]; 10 uM): 1.3 fold |
| CCCCCCCCCCCCCCCCCC(=O)c1c(C)c(CC(=O)O)n(CCCCCCC)c1C | 19% | – | IC50 [4]: Not Active |
| CCCCC/C=C\C/C=C\C/C=C\C/C=C\CCCC(=O)C(F)(F)F [ARACHIDONYL TRIFLUOROMETHYLKETONE] | 31% | – | – |
| CCCCCCCCCCCCCCCCCC(=O)c1c(C)c(CCC(=O)O)n(CCCCCC(=O)O)c1C | 54% | – | inhibition [5]: 52% |
| CCCCCCCCCCCCCCCCCC(=O)c1c(C)c(CCC(=O)O)n(CC)c1C | 0% | 11 µM | – |
| CCCCCCCCCCCC(=O)c1c(C)c(CCC(=O)O)n(CCCCCC(=O)O)c1C | 0% | – | IC50 [2]: 3.4 µM |
| CCCCCCCCCCCCCCCCCC(=O)c1c(C)c(CC(=O)O)n(CCCCCC)c1C | 37% | > 10 µM | – |
| CCCCCCCCCCCCCCCCCC(=O)c1c(C)c(CCC(=O)O)n(Cc2ccc(C#N)cc2)c1C | 26% | – | inhibition [5]: 15% |
| CCCCCCCCCCCC(=O)c1c(C)c(CC(=O)O)n(CCCCCC(=O)O)c1C | 0% | – | IC50 [2]: 11 µM |
| CCCCCCCCCCCC(=O)c1c(C)c(CC(=O)O)n(CCCCCCC(=O)O)c1C | 0% | – | IC50 [2]: 5.6 µM |
| CCCCCCCCCCCCCCCCCC(=O)c1c(C)c(CCC(=O)O)n(Cc2ccc(Cl)cc2)c1C | 13% | – | inhibition [6]: inactive |
| CCCCCCCCCCCCCCCCCC(=O)c1c(C)c(CCC(=O)O)n(Cc2ccc(C(=O)O)cc2)c1C | 57% | – | inhibition [5]: 47% |
| CCCCCCCCCCCCCCCCCC(=O)c1cc(CCC(=O)O)n(C)c1 | 0% | 14 µM | – |
| CCCCCCCCCCCC(=O)c1c(C)c(CC(=O)O)n(CCCCCCCCC(=O)O)c1C | 21% | – | IC50 [2]: 3.3 µM |
| CCCCCCCCCCCCCCCCCC(=O)c1c(C)c(CCC(=O)O)n(CCC)c1C | 0% | 11 µM | – |
| CCCCCCCCCCCCCCCCCC(=O)c1c(C)c(CC(=O)O)n(CC)c1C | 10% | 9 µM | – |
| CCCCCCCCCCCCCCCCCC(=O)c1c(C)c(CCC(=O)O)n(CCCCCC#N)c1C | 39% | – | inhibition [5]: 40% |
| CCCCCCCCCCCCCCCCCC(=O)c1c(Cc2ccccc2)c(CC(=O)O)n(C)c1C | 22% | 10 µM | – |
| CCCCCCCCCCCCCCCCCC(=O)c1c(C)c(CCC(=O)O)n(Cc2ccc(C)cc2)c1C | 14% | – | IC50 [7]: Not Active; inhibition [6]: inactive |
| CCCCCCCCCCCC(=O)c1c(C)c(CC(=O)O)n(CCCCCCCC(=O)O)c1C | 0% | – | IC50 [2]: 3.7 µM |
| CCCCCCCCCCCC(=O)c1c(C)c(CCC(=O)O)n(CCCCCCCC(=O)O)c1C | 0% | – | IC50 [2]: 3.6 µM |
| CCCCCCCCCCCCCCCCCC(=O)c1c(C)c(CCC(=O)O)n(C)c1C | 0% | 13 µM | – |
| CCCCCCCCCCCCCCCCNC(=O)[C@@H]1CCCN1 | 0% | 13 µM | – |

| SMILES | Lysis [1] | IC50 ([4]; read-out: IC50) | also measured |
| --- | --- | --- | --- |
| CCCCCCCCCCCC(=O)c1c(C)c(CCC(=O)O)n(C)c1C | 0% | – | IC50 [2]: 13 µM |
| CCCCCCCCCCCCCCCCCC(=O)c1c(C)c(CC(=O)O)n(CCCCCCCCCCCC)c1C | 0% | – | Activity [3, 9]: 1.5 fold |
| CCCCCCCCCCCCCCCCCC(=O)c1c(C)c(CCC(=O)O)n(Cc2ccc(C(N)=O)cc2)c1C | 0% | – | inhibition [5]: 44% |
| CCCCCCCCCCCCCCCCCC(=O)c1cc(CC(=O)O)n(C)c1 | 0% | 15 µM | – |
| CCCCCCCCCCCCCCCCCC(=O)c1c(C)c(CC(=O)O)n(Cc2ccccc2)c1C | 32% | 7 µM | – |
| CCCCCCCCCCCCCCCCCC(=O)c1c(C)c(CCC(=O)O)n(CCCCCC(=O)N(C)C)c1C | 67% | – | inhibition [5]: 38% |
| CCCCCCCCCCCC(=O)c1c(C)c(CCC(=O)O)n(CCCCCCC(=O)O)c1C | 0% | – | IC50 [2]: 3.8 µM |
| CCCCCCCCCCCCCCCCCC(=O)c1c(C)c(CCC(=O)O)n(Cc2ccc(C(F)(F)F)cc2)c1C | 13% | – | inhibition [6]: inactive |
| CCCCCCCCCCCCCCCCCC(=O)c1c(C)c(CC(=O)O)n(C)c1C | 0% | 10 µM | – |
| CCCCCCCCCCCCCCCCCC(=O)c1c(C)c(CC(=O)O)n(C)c1CCCCCCCCCCCC | 0% | – | Activity [3, 9]: 1.5 fold |
| CCCCCCCCCCCC(=O)c1c(C)c(CC(=O)O)n(C)c1C | 0% | – | IC50 [2]: 11 µM |
| CCCCCCCCCCCCCCCCCC(=O)c1c(CCCCCCCCCCCC)c(CC(=O)O)n(C)c1C | 0% | – | Activity [3, 9]: 1.5 fold |
| CCCCCCCCCCCCCCCCCC(=O)c1c(C)c(CCC(=O)O)n(CCCCCCN(C)C)c1C | 0% | – | inhibition [5]: 33% |
| CCCCCCCCCCCCCCCCCC(=O)c1c(C)c(CC(=O)O)n(Cc2ccc(C)cc2)c1C | 29% | 9 µM | – |
| CCCCCCCCCCCC(=O)c1c(C)c(CCC(=O)O)n(CCC(=O)O)c1C | 0% | – | IC50 [2]: 8 µM |
| CCCCCCCCCCCCCCCCCC(=O)c1c(C)c(CC(=O)O)n(C)c1Cc1ccccc1 | 0% | 12 µM | – |
| CCCCCCCCCCCCCCCCCC(=O)c1c(C)c(CCC(=O)O)n(Cc2ccc(C(=O)N(C)C)cc2)c1C | 42% | – | inhibition [5]: 34% |
| CCCCCCCCCCCCCCCCCC(=O)c1c(C)c(CCC(=O)O)n(CCCCCCO)c1C | 0% | – | inhibition [5]: 20% |
| CCCCCCCCCCCCCCCCCC(=O)c1c(C)c(CCC(=O)O)n(CCCCCC)c1C | 10% | – | inhibition [8]: inactive; IC50 [7]: Not Active |
| CCCCCCCCCCCCCCCCCC(=O)c1c(C)c(CCC(=O)O)n(CCCCC)c1C | 13% | 10 µM | inhibition [5]: 23% |
| CCCCCCCCCCCCCCCCCC(=O)c1c(C)c(CC(=O)O)n(CCC)c1C | 34% | 8 µM | – |
| CCCCCCCCCCCCCCCCCC(=O)c1c(C)c(CCC(=O)O)n(Cc2ccc(OC)cc2)c1C | 12% | – | inhibition [5]: 31% |
| CCCCCCCCCCCCCCCCCC(=O)c1c(C)c(CCC(=O)O)n(Cc2ccc(O)cc2)c1C | 0% | – | inhibition [5]: 30% |
| CCCCCCCCCCCCCCCCCC(=O)c1c(C)c(CCC(=O)O)n(Cc2ccccc2)c1C | 19% | 12 µM | inhibition [5]: 20% |
